Ba/F3 V617F tox = reduced viability of JAK2V617F-dependent Ba/F3 cells, primary screen, JAK2V617F inhibitor project, cell-based, Ba/F3 EpoR-JAK2V617F, luminescence | AID 1446, 2008 | ATP luminescence | inhibition, % at 5.6 µM | 220,000 tested, 1.1% active;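 active = inhibition above the campaign mean plus 3 SD over all tested compounds, cut at about 24% in these data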;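 also: cytokine-independent growth of Ba/F3 cells driven by EpoR plus mutant JAK2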
MT stabilizer = microtubule stabilizers in HeLa cells, primary screen, imaging, high-content imaging. HeLa tubulin immunostaining HCS, 24 h; share of cells brighter than vehicle mean+2SD. % tubulin-high responders, % at 10 µM. 200,000 tested, 0.83% active;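 active = plate Z-score above 3 for both tubulin-high and condensed-nucleus cell shares, with cell loss under 80%, at 10 µM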;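 also: anti alpha tubulin signal scored within the nucleus-defined area of each cell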
APP transl inh = inhibitors of APP translation via 5'UTR reporter, primary screen, APP 5'UTR luciferase, SH-SY5Y cells; 190,000 tested, 0.82% active; inhibition, % at 2 µM; AID 1285, 2008; SH-SY5Y APP 5'UTR-luciferase reporter, luminescence;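 active = inhibition above a set limit, derived from the sample mean plus 3 SD, cut at about 45% in these data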
IEC-6 tox = cytotoxicity in IEC-6 intestinal epithelial cells, primary screen, cytotoxicity control for KLF5 inhibitor project, cell-based, luminescence | inhibition, % at 5 µM | AID 1825, 2009 | IEC-6 cytotoxicity, luminescence viability | 290,000 tested, 0.78% active
BaF3 tox = parental Ba/F3 cell viability inhibition, counter-screen for JAK2V617F inhibitor project, murine pro-B, CellTiter-Glo luminescence. CellTiter-Glo ATP luminescence. inhibition, % at 5.6 µM. 220,000 tested, 1.1% active. AID 1486, 2009;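 active = inhibition above a per-campaign cutoff, the mean inhibition of all tested compounds plus 3 SD, cut at about 27% in these data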
bCat nuc transl = modulators of beta-catenin nuclear translocation, primary screen, imaging, HeLa cells, immunofluorescence, high-content. nuclear translocation activity, % at 5 µM. 190,000 tested, 0.3% active;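 active = nuclear translocation activity above 50% at 5 µM, with a well cell count of 50 or more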;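 also: per-cell ratio of nuclear to cytoplasmic median beta-catenin stain intensity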
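Technique: fluorescence imaging of beta-catenin antibody stain plus DAPI / Material: human HeLa cell line / Incubation: compound treatment 24 h, 37°C, 5% CO2 / Read-out basis: % activation of per-cell nuclear versus cytoplasmic median beta-catenin signal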
IEC-6 tox confirm = cytotoxic compounds in IEC-6 epithelial cells, confirmation, cytotoxicity control, cell-based, luminescence | shares compounds with IEC-6 tox | IEC-6 rat intestinal epithelial viability | inhibition, % at 5 µM | 1,900 tested, 63% active | AID 1907, 2009
Numbers stand for hits; n = inactive; x = not tested or not shown. Rows were chosen to be rich in hits. Some 2.2% of all compounds tested hit in one or more screens of this group. Rule as the data show it, unless noted: active = inhibition above about 22%; inactive = the rest.

SMILES	Ba/F3 V617F tox	MT stabilizer	APP transl inh	IEC-6 tox	BaF3 tox	bCat nuc transl	IEC-6 tox confirm
CC(C)C(=O)NC(=S)Nc1ccccc1C(=O)Nc1ccccc1	n	n	n	n	n	n	x
COc1cc(C)ccc1OCc1cc(C(=O)NCCN2CCOCC2)no1	x	x	x	n	x	x	x
COc1ccccc1CNC(=O)c1cc(S(=O)(=O)N2CCCCC2)c[nH]1	x	x	x	n	x	x	x
O=C(O)c1ccc(N/N=C/c2ccc(-c3ccc(Br)cc3)o2)cc1	x	x	x	28	x	x	28
CN(C)c1ccc(-n2cccc2/C=C/[N+](=O)[O-])cc1	n	n	n	n	n	n	x
Cc1ccc(Nc2nc(-c3c(C)nc4ncccn34)cs2)cc1	76	17	95	90	78	x	59
O=c1c2oc3ccccc3c2ncn1Cc1ccccc1F	n	n	n	34	n	n	n
Cc1cc(-c2ccc(C(C)C)c(S(=O)(=O)N3CCN(c4ccccc4)CC3)c2)on1	x	x	x	78	x	x	53
CCCn1c(-c2ccccc2)cc(SC)c(C#N)c1=O	n	n	n	n	n	n	x
OCCCNc1c2ccccc2nc2ccccc12	x	x	x	39	x	x	26
O=C(c1cccc(Oc2c(Cl)cccc2[N+](=O)[O-])c1)N1CCOCC1	x	x	x	n	x	x	x
CC[n+]1c(C=C2C=C(C)OC(C)=C2)sc2ccccc21	100	n	n	25	91	n	27
CC1CCCC(NC(=O)CSc2ccc(F)cc2)C1C (centres undefined)	n	n	n	n	n	n	x
O=C(COc1ccccc1F)N1CCN(S(=O)(=O)/C=C/c2ccccc2)CC1	n	n	n	n	n	n	x
COc1ccccc1C1=NOC(COc2ccc3c(C)cc(=O)oc3c2)C1 (centres undefined)	75	x	x	83	78	96	57
COc1cccc(Oc2cnc(N)nc2-c2ccc(OC)cc2O)c1	68	n	61	45	62	n	33
CCOC(=O)c1cc(C#N)c(N2CCOCC2)nc1-c1ccccc1	n	n	n	n	n	n	x
CCOC(=O)c1cc(C#N)c(Oc2ccccc2)nc1-c1ccccc1	n	n	n	n	n	n	x
CC1CCCCC1NC(=O)COc1ccc(-n2cnnn2)cc1 (centres undefined)	n	n	n	n	n	x	x
Cc1nc2ncccn2c1-c1csc(Nc2ccc(O)cc2)n1	82	n	n	25	77	n	n
CC(=O)NC1=NN(C(C)=O)C(C)(c2cccs2)S1 (centres undefined)	62	39	n	56	62	n	38
Cc1cccc(N2CCN(S(=O)(=O)c3cc(-c4cc(C)no4)ccc3C)CC2C)c1 (centres undefined)	x	x	x	50	x	x	32
COc1cc2ncnc(NCc3cccs3)c2cc1OC	n	n	n	33	n	n	32
CCN1/C(=C/c2sc(-c3ccccc3C)c[n+]2C)Sc2ccccc21	100	n	n	34	80	n	39
NC(=O)c1c(NC(=O)c2ccc([N+](=O)[O-])o2)sc2c1CCCC2	x	x	x	100	x	x	39
SMILES	Ba/F3 V617F tox	MT stabilizer	APP transl inh	IEC-6 tox	BaF3 tox	bCat nuc transl	IEC-6 tox confirm
O=C(Nc1nncs1)c1cc(S(=O)(=O)N2CCCCC2)ccc1Cl	x	x	x	n	x	x	x
CCN1CCc2c(sc(NC(=O)c3cc4ccccc4cc3OC)c2C(N)=O)C1	x	x	x	27	x	x	n
CN(Cc1ccc(F)cc1)C(=O)c1cccc(OCc2ccccc2)c1	x	x	x	n	x	x	x
CN1CCN(C(=O)c2ccc(OCCOc3ccccc3)cc2)CC1	x	x	x	n	x	x	x
CN(C)CCNC(=O)C1(O)c2cc(Br)ccc2NC(=O)N1c1ccc(Cl)cc1 (centres undefined)	x	x	x	n	x	x	x
O=C(c1cc(F)ccc1F)C1CCCN(C(=O)c2ccc3nccnc3c2)C1 (centres undefined)	x	x	x	n	x	x	x
O=C(Nc1nonc1NC(=O)c1cccs1)c1cccs1	n	n	n	n	n	n	x
CCc1c(C(=O)NC2CCCc3ccccc32)[nH]c(C)c1C(C)=O (centres undefined)	x	x	x	47	x	x	n
